Screening results deposited in PubChem BioAssay by several laboratories.
TAAR1 agonist: human TAAR1 agonists, primary screen, Fluo-8 calcium fluorescence, CHO RD-HGA16 cells; Trace amine-associated receptor 1 (Homo sapiens), Q96RJ0; vehicle wells 0%, saturating PEA agonist 100%; activation, % at 3 µM; 360,000 compounds, 0.99% hits; AID 624467, 2012;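 active means activation above the mean activation of all test compounds in the run plus 3 SD, cut at about 38% in these data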
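Test system: RD-HGA16 (CHO) cells co-expressing Gα16 and hTAAR1; dosing: one-point dosing at 3 µM (nominal); timing: 17-24 h seeding, 75 min 37 °C dye, 30 min RT; signal: kinetic Fluo-8 calcium fluorescence; read-out basis: % activation relative to PEA EC100 response; controls: DMSO and PEA EC100; replicates: n 1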
GPR7 antag: GPR7 receptor antagonists, primary screen, cell-based, fluorescence, single concentration | Neuropeptides B/W receptor type 1 (Homo sapiens), P48145 | GPR7-expressing cells, fluorescence antagonist assay | inhibition, % at 4.4 µM | 290,000 compounds, 1.1% hits | AID 1861, 2009; in the data active means inhibition above about 16%, passing the limit was not always enough;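 further: cells stimulated with the agonist NPW; 0% = agonist with vehicle and 100% = vehicle without agonist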
DAGLB inhibitor: DAGLB lipase inhibitors, primary screen, biochemical, fluorescence, HTS | inhibition, % at 5.17 µM | AID 504411, 2011 | HEK293T DAGLB membrane lysate, EnzChek fluorogenic substrate | Diacylglycerol lipase-beta (Homo sapiens), Q8NCG7 | 340,000 compounds, 0.059% hits; in the data active means inhibition above about 34%;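 further: 0% = enzyme with vehicle and 100% = wells lacking enzyme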
Target sequence (Q8NCG7 whole entry, looked up): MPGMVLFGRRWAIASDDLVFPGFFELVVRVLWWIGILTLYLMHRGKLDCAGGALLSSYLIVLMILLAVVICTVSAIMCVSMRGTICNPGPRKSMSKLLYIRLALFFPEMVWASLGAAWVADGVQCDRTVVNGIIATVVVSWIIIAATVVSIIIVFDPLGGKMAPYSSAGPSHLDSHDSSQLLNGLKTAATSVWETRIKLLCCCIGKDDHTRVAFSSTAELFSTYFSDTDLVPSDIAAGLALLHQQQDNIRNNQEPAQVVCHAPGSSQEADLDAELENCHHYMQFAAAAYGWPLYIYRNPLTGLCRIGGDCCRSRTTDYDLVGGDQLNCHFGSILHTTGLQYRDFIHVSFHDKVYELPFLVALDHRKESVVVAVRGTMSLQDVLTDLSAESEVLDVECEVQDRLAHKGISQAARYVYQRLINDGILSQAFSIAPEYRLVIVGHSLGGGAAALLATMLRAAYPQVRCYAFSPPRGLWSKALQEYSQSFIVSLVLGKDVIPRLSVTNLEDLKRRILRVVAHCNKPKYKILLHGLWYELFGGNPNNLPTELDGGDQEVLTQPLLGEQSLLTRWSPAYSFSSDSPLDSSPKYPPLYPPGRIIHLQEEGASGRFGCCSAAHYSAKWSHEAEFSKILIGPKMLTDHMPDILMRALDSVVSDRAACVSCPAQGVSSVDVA
TAAR1 antag: human TAAR1 antagonists, primary screen, Fluo-8 calcium fluorescence, CHO RD-HGA16 cells; antagonist; Trace amine-associated receptor 1 (Homo sapiens), Q96RJ0; inhibition, % at 3 µM; 360,000 compounds, 1.5% hits;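 active means inhibition above a per-plate cutoff, the mean inhibition of test compounds on that plate plus 3 SD, cut at about 49% in these data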;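 further: 0% = DMSO plus EC80 beta-PEA response and 100% = DMSO alone without agonist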
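Assay system: RD-HGA16 CHO cells with stable hTAAR1 and Gα16 / Reagent: EC80 β-phenethylamine stimulus / Doses: 3 µM, single point / Timing: dye loading 75 min at 37 °C, then 30 min room temperature / Measured by: Fluo-8 intracellular calcium dye fluorescence, real-time kinetic reads / Controls: vehicle wells and EC80 agonist wells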
MPTP block: mitochondrial permeability transition pore inhibitors, primary screen, biochemical, isolated mouse mitochondria, absorbance; Ca2+ swelling absorbance, 30 min; inhibition, % at 10 µM; 360,000 compounds, 1.4% hits; AID 602449, 2012;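 active means inhibition of 50% or more, scaled per plate between neutral and stimulator controls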;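 further: 0% = DMSO wells given calcium and 100% = 1 mM EGTA wells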
Rh123 counter: fluorescence retest of MPTP screen hits in isolated mitochondria, single concentration | shares compounds with MPTP block | membrane potential, Rhodamine 123 fluorescence | inhibition, % at 10 µM | 5,000 compounds, 78% hits | AID 624504, 2012; in the data active means inhibition above about 22%;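 further: 0% = DMSO vehicle and 100% = positive control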
MPTP abs DR: mitochondrial permeability transition pore inhibitors, dose response, biochemical, absorbance, uHTS hits | shares compounds with MPTP block | isolated mitochondria swelling | IC50, µM | 780 compounds, 58% hits | AID 651561, 2012; in the data active means IC50 below about 20 µM
MPTP cs DR: fluorescent counter-screen in isolated mitochondria, dose response, counter-screen for MPTP inhibitor project, biochemical, fluorescence, uHTS hits; AID 651564, 2012; isolated mitochondria counterscreen, fluorescence read-out; 780 compounds, 49% hits; IC50, µM; shares compounds with MPTP block; in the data active means IC50 below about 80 µM
* hit, by the source's call; i = inactive; . = no result shown. Sampled rows, rich in hits. Any-hit rate of the full collection: about 4%.

SMILES	TAAR1 agonist	GPR7 antag	DAGLB inhibitor	TAAR1 antag	MPTP block	Rh123 counter	others
CCOC(=O)C1CCCN(C(=O)Cc2ccc(C)cc2)C1 (stereo unspecified)	5	7	-1	10	-3	.
Cn1c(SCc2cccc([N+](=O)[O-])c2)nc2c(c1=O)SCC2	-1	-14	-1	0	58*	49*
COc1ccccc1-n1c(N)c(C(=O)NCC2CCCO2)c2nc3ccccc3nc21 (stereo unspecified)	8	7	1	25	1	.
O=[N+]([O-])c1ccc(O)c(C=Nc2ccc3c(c2)OCO3)c1	3	-8	10	-37	6	.
C[C@H](O)[C@@H]1C(=O)N2CCc3c([nH]c4cccc(-c5ccccc5)c34)[C@@H]2C[C@@H]1N(C)C(=O)C1CCCCC1	1	.	.	-15	.	.
O=C(COc1ccc(/C=N/NC(=O)c2ccncc2)cc1)Nc1cccc([N+](=O)[O-])c1	5	4	0	15	0	.
O=C(NC[C@@H]1CCCO1)c1cccc2c1C(=O)c1ccc(N3CCOCC3)cc1S2(=O)=O	17	.	5	44	1	.
CCNC(=O)COc1ccc(F)cc1C(=O)c1cnn(-c2ccccc2)c1	0	18	-3	3	-2	.
COc1ccccc1NC(=O)c1c(Nc2ccccc2C)sc(C(=O)Nc2cccc(Cl)c2)c1N	3	10	-33	23	87*	51*
NC(=O)COC(=O)c1c2c(nc3ccccc13)CCC2	0	-11	2	8	1	.
Cc1ccc(-c2cc(C(=O)Nc3nccs3)c3ccccc3n2)o1	12	-7	3	31	-3	.
COC(=O)c1cc2c(c3c4cc(OC)ccc4n(S(=O)(=O)c4cccc(C)c4)c13)C(=O)N(Cc1ccccc1OC)C2	-1	.	.	-42	.	.
O=[N+]([O-])c1cc(C(F)(F)F)ccc1NCCCCNS(=O)(=O)c1ccc(Cl)cc1	2	0	0	-6	86*	90*
O=C(Nc1ccc(NC(=O)C2CC2)cn1)c1ccccc1	-1	-3	0	11	2	.
Cn1nc(C(C)(C)C)cc1NC(=O)Nc1cc(Cl)cc(Cl)c1	7	-11	1	14	84*	73*
C[C@@H]1C=CCCO[C@]12C(=O)N(CC1CC1)c1cccc(Br)c12	3	.	.	-6	.	.
COc1ccccc1N(C(C)=O)C1=C(Cl)C(=O)c2ccccc2C1=O	15	.	-2	57*	51*	95*
CCOC(=O)C1(Cc2ccccc2)CCCN(Cc2cnn(CC)c2)C1 (stereo unspecified)	0	-13	3	-11	64*	-2	MPTP abs DR=>100;MPTP cs DR=>80
Cc1nc2ccccc2n1CC(=O)NCc1ccccc1	5	4	0	11	70*	20	MPTP abs DR=i;MPTP cs DR=31*
COc1cccc(CNC(=O)[C@H]2CCCN2C(=O)[C@H]2CCCN2C(=O)c2ccc(F)cc2F)c1	1	.	.	-16	.	.
CNC(=O)Nc1cc(C(F)(F)F)cc(C(F)(F)F)c1	3	-14	-3	1	64*	94*
COc1ccc(CN2C(=O)CSCC2(C)C(=O)Nc2c(C)cccc2C)cc1 (stereo unspecified)	1	.	.	-19	1	.
Cn1c(=O)c2c([nH]c(=S)n2Cc2ccc(Cl)cc2)n(C)c1=O	3	-5	4	-17	-1	.
COc1ccc(NC(=O)CN2CCCC2c2cccs2)cc1S(=O)(=O)N1CCCCC1 (stereo unspecified)	13	.	-3	39	1	.
CCOC(=O)c1c(C)[nH]c(C(=O)N/N=C/c2ccc(Br)cc2)c1C	15	15	-13	47	99*	76*
SMILES	TAAR1 agonist	GPR7 antag	DAGLB inhibitor	TAAR1 antag	MPTP block	Rh123 counter	others
O=C(Nc1ccc2ccccc2c1)c1cn(-c2ccccc2)nc1-c1cccs1	1	5	-4	21	70*	70*
CCc1nc2ccc(C(=O)NCCc3ccccc3OC)cc2nc1CC	-3	6	-7	11	-1	.
O=C(Nc1ccccc1N1CCN(C(=O)c2ccc(Cl)cc2)CC1)c1ccc([N+](=O)[O-])o1	.	-4	6	.	0	.
O=C(Nc1ccc2nc(-c3ccco3)c(-c3ccco3)nc2c1)NC1CC1	.	-1	4	.	1	.
O=C(NC1CC1)c1ccc(CSCc2ccc(Cl)cc2)o1	3	.	-3	1	2	.
O=[N+]([O-])c1ccc(-c2ccc(/C=N/Nc3nc(N4CCCCC4)nc(N4CCCCC4)n3)o2)cc1	10	0	.	-5	2	.
O=[N+]([O-])c1cc(Br)cc(C=Nc2ccc3c(c2)OCO3)c1O	2	-9	19	19	75*	52*
CCCNC(=O)C1(C)CCN(C(=O)c2c(F)ccc(C)c2F)C1 (stereo unspecified)	7	.	.	-10	-1	.
Cc1csc2ncnc(N3CCN(C(=O)Nc4ccc(OC(F)(F)F)cc4)CC3)c12	-2	-7	-5	-9	90*	89*
N=c1c(S(=O)(=O)c2ccc(Cl)cc2)cc2c(=O)n3ccccc3nc2n1CCN1CCOCC1	2	-6	2	-6	60*	18	MPTP abs DR=>100;MPTP cs DR=>80
S=C(NCc1cccnc1)Nc1ccc(Cl)c(Cl)c1	24	15	1	2	71*	93*
O=C(C(=O)N1CCC(CNC(=O)c2ccccc2F)CC1)c1cc2ccccc2o1	0	.	.	11	.	.
FC(F)(F)c1cccc(NC(=S)Nc2cccc(NC(=S)Nc3cccc(C(F)(F)F)c3)n2)c1	14	-6	1	17	91*	64*
Fc1ccc(NC(=S)Nc2cccc(Cl)c2)cc1	14	-13	-1	2	86*	97*
COc1ccccc1-c1coc2cc(OC(=O)N3CCOCC3)ccc2c1=O	8	-14	.	7	1	.
Cc1nc2c(OCc3cccc(Cl)c3)cccn2c1N(C)Cc1cccs1	4	.	.	25	71*	86*
CC(=O)c1c(C)[nH]c(C(=O)OCCCCN2C(=O)c3ccccc3C2=O)c1C	21	10	-2	72*	103*	91*
